Consider ten compounds from ChEMBL document CHEMBL1138849, “5-substituted tetrazoles as bioisosteres of carboxylic acids. Bioisosterism and mechanistic studies on glutathione reductase inhibitors as antimalarials” (J Med Chem, 2004).

Activity calls are given as the source filed them. The rule behind the calls is not given here.

Test [1] concerns the target T1, Glutathione reductase, mitochondrial (Homo sapiens) (UniProt P00390).
T1 sequence (whole entry): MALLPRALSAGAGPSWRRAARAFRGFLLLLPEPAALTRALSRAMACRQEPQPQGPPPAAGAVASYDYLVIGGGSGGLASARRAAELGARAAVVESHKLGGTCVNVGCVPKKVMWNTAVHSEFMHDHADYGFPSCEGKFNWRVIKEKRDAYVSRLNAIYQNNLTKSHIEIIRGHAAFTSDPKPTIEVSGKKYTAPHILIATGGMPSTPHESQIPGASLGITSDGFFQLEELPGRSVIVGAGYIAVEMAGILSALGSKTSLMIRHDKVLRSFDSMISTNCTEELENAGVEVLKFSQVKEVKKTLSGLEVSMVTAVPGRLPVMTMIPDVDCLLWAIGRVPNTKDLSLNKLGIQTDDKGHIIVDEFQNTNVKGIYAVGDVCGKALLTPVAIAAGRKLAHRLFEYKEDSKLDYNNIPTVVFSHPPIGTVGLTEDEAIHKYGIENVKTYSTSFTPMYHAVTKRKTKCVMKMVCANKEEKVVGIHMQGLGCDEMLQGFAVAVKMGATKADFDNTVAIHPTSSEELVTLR
Briefly: Ratio of Catalysis constant Michaelis-Menten constant of human glutathione reductase. Summed up:
(§1)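 Recombinant human or P. falciparum GR run as a quinone reductase without GSSG. Mix: 100 mM phosphate pH 7.0, 200 mM KCl, 100 μM NADPH, 1% DMSO, enzyme, and naphthoquinone at 10 levels from 10 to 400 μM. NADPH oxidation read at 340 nm (ε 6.22 mM⁻¹ cm⁻¹). Steady-state rates fitted to Michaelis–Menten by nonlinear regression to give Km and Vmax; kcat and kcat/Km calculated.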

In test [2] the target is T1, Glutathione reductase, mitochondrial (Homo sapiens). The test can be described thus: Catalysis constant against human glutathione reductase. Summed up:
as §1

Test [3] has as its target Glutathione reductase (Plasmodium falciparum 3D7) (UniProt O15770). The test can be described thus: Ratio of Catalysis constant Michaelis-Menten constant of Plasmodium falciparum glutathione reductase. Summed up:
as §1

Test [4] shares this target. The test can be described thus: Catalysis constant against Plasmodium falciparum glutathione reductase. Put shortly: as §1
Another test relates to MRC5. The test can be described thus: Cytotoxicity against human diploid embryonic lung cell line hMRC-5 was observed at conc. upto 32 uM; (No cytotoxicity). In kind it is functional, cell-based.

Chain of Glutathione reductase (Plasmodium falciparum 3D7) (O15770 whole entry): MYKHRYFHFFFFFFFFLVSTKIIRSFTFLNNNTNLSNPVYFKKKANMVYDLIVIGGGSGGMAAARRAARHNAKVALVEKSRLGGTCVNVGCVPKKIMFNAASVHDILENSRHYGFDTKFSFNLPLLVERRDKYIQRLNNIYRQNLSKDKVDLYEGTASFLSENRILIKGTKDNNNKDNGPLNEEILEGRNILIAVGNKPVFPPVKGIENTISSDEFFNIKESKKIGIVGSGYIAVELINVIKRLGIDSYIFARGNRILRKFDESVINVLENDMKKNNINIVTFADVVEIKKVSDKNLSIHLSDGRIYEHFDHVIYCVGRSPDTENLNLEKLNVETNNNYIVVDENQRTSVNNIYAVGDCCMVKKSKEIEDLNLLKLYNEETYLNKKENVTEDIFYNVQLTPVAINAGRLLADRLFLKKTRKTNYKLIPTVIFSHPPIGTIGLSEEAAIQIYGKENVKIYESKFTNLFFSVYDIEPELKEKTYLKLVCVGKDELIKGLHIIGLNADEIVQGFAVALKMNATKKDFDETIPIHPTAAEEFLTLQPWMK

Consider `CC1=CC(=O)c2ccccc2C1=O`, for which the K cat/Km in test [1] was found to be 5330 M⁻¹ s⁻¹; in test [3], 1990 M⁻¹ s⁻¹. The K cat in test [2] and in test [4] was 0.16 s⁻¹ throughout.

For the compound `CC1=C(CCCC(=O)NCCC#N)C(=O)c2ccccc2C1=O`, the Cytotoxicity entry with MRC5 was “inactive”.

As for `CC1=C(CCCCC(=O)O)C(=O)c2ccccc2C1=O`, the Cytotoxicity entry in the test on MRC5 was “inactive”.

On to `CC1=C(CCCCc2nnnn2CCC#N)C(=O)c2ccccc2C1=O`, for which the Cytotoxicity result with MRC5 was “inactive”.

For `CC1=C(CCCc2nnnn2CCC#N)C(=O)c2ccccc2C1=O`, the Cytotoxicity entry in the test with MRC5 is “inactive”.

As for `CC1=C(CCCCCC(=O)NCCC#N)C(=O)c2ccccc2C1=O`, the Cytotoxicity result in the test with MRC5 was “inactive”.

Take `CC1=C(CCCCC(=O)NCCC#N)C(=O)c2ccccc2C1=O`: the Cytotoxicity entry in the test with MRC5 was “inactive”.

On to `CC1=C(CCCCCc2nnnn2CCC#N)C(=O)c2ccccc2C1=O`, for which, in the test on MRC5, the Cytotoxicity entry was “inactive”.

Take `CC1=C(CCCCCC(=O)O)C(=O)c2ccccc2C1=O`: the Cytotoxicity result in the test on MRC5 is “inactive”.

`CC1=C(CCCCCC(=O)OCCN(C)C)C(=O)c2ccccc2C1=O`: the Cytotoxicity entry with MRC5 is “inactive”.
